Assays:
[1] = melting temperature; fluorescence melt of hairpins on a sequencing array, two-state fit, raised by 9.35 °C to match UV melts; conditions: sodium 0.088 M
Summary of the method: (§1)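 Cy3 signals were normalised both to pre-quench Cy3 and to control constructs. They came from library hairpins carrying annealed Cy3 and quencher oligos on a sequenced MiSeq flow cell, imaged in 50 mM Na-HEPES pH 8.0, 25 mM NaCl, in 2.5 °C steps up to 60 °C. Bootstrapped two-state fits gave melting temperature and folding enthalpy, and four replicates were combined by inverse variance. Fitted temperatures were then raised by 9.35 °C to match UV melts.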

[2] = folding enthalpy; higher = less favourable; fluorescence melt of hairpins on a sequencing array, two-state fit; conditions: sodium 0.088 M
Summary of the method: as §1

| Sequence | Tm [1] [°C] | folding enthalpy [2] [kcal/mol] |
| --- | --- | --- |
| GTTATCCGAAAGGACAAC (((.(((....))).))) | 39.6 | -26.3 |
| GTGGTGGGAAACTACCAC (((((.(....).))))) | 52.6 | -43.4 |
| GCGAATGGAAACATTTGC ((.((((....)))).)) | 49.5 | -33.6 |
| GACACCGGAAACGGTATC ((.((((....)))).)) | 36.1 | -15.9 |
| GTCTCAGGAAACCGAGAC (((((.(....).))))) | 45.7 | -30.8 |
| GTGTCTGGAAACAGGTAC ((..(((....)))..)) | 30.1 | -11.4 |
| GCTGCGCGAAAGCTCGGC ((.(.((....)).).)) | 48.3 | -22.4 |
| GATCCGGCACCGGATC ((((((....)))))) | 63.8 | -44 |
| GCCCCTCGAAAGAGAGGC (((.(((....))).))) | 52.8 | -31.4 |
| CGGAAGAAATTCCG (((((....))))) | 46.4 | -25.1 |
| GGTCGCGAAAGCGAAACC ((((((....)))..))) | 50 | -11.9 |
| GCCTACGGAAACGTAGAC (.(((((....))))).) | 41.8 | -18.1 |
| GAAAGCGAAAGCTAATTC ((((((....)))..))) | 28.8 | -8.31 |
| GATCAGTGACTGATC ((((((...)))))) | 48.7 | -26.2 |
| GGAGTCGAAAGACTATCC ((((((....)))..))) | 32.9 | -13.8 |
| GATCTGAGGCCAGATC ((((((....)))))) | 47.1 | -35.8 |
| GTTGATGGAAACATCAAC (((((((....))))))) | 57.7 | -46.2 |
| GATCTCCACTGAGATC ((((((....)))))) | 51.7 | -40.7 |
| GAGCGTGGAAACGCGTTC ((.((.(....).)).)) | 51.7 | -12.1 |
| GACATCACGAAAGTGGTC (((..(((....)))))) | 34.7 | -14.5 |
| GTGATGGGAAACCATCAC (((((((....))))))) | 64.6 | -43.8 |
| GCGAAGACTCGC ((((....)))) | 44.8 | -15.8 |
| GGGTAACGAAAGTTGCCC (((.(((....))).))) | 59.6 | -49.4 |

| Sequence | Tm [1] [°C] | folding enthalpy [2] [kcal/mol] |
| --- | --- | --- |
| GAAAGCGGAAACGCTCTC ((.((((....)))).)) | 35 | -12.3 |
| GGGCAGGCGAAAGCCCCC (((..(((....)))))) | 46 | -14.5 |
| GCAAAGGGAAACCTTCGC ((.((((....)))).)) | 39.2 | -26.8 |
| GGCGAGGGAAACCCCGCC ((((.((....)).)))) | 57.9 | -46.8 |
| GGTCTCGAAAGAGCGACC ((((((....)))..))) | 37.3 | -18.1 |
| GATCCCTGCCGGGATC ((((((....)))))) | 60 | -42.8 |
| GATCAGTATTCTGATC ((((((....)))))) | 51 | -39.1 |
| GCTGCCGAAAGGCGTAGC ((((((....)))..))) | 50.5 | -17.2 |
| GTTCTTACGAAAGTAAAC (((..(((....)))))) | 21.9 | -6.21 |
| GAAAGTGAAAACTTTC ((((((....)))))) | 47.7 | -27.2 |
| GATCACTGCCGTGATC ((((((....)))))) | 55.9 | -44.5 |
| GTTCTGGGAAACTAGAAC (((((.(....).))))) | 42.9 | -29.6 |
| GGCTTACGAAAGTAGCC (((.(((....)))))) | 55.5 | -34.1 |
| GGTAGCGAAAGCTTACC ((((((....))).))) | 51.6 | -20.9 |
| GCAATGCGAAAGCTTCGC ((.(.((....)).).)) | 44 | -11.9 |
| GCTGTGCGAAAGCATTGC ((..(((....)))..)) | 53.5 | -20.7 |
| GTTGACGGAAACGTCAGC (.(((((....))))).) | 52.5 | -22 |
| GAAGGACGAAAGTCTTTC (((.(((....))).))) | 46.3 | -25 |
| GCGTTCGAAAGAACCCGC ((((((....)))..))) | 40.8 | -14.2 |
| GGATTCGAAAGAATATCC ((((((....)))..))) | 30.3 | -9.96 |
| GAGTACGAAAGTACCCTC ((((((....)))..))) | 38.6 | -13.2 |
| GCTCAGGGAAACCTGGGC ((.((((....)))).)) | 54.4 | -39.6 |
| GACACCCGAAAGGGGTC (((.(((....)))))) | 54.8 | -18.5 |

| Sequence | Tm [1] [°C] | folding enthalpy [2] [kcal/mol] |
| --- | --- | --- |
| GCAGGCGGAAACACCCGC ((.((.(....).)).)) | 36.1 | -12.6 |
| GCACGCGAAAGCGTCTGC ((((((....)))..))) | 47.4 | -11.1 |
| GCAGTAGGAAACTACCAC (..((((....))))..) | 19.6 | -6.77 |
| GTAGCTGGAAACAGCTAC (((((((....))))))) | 66 | -39 |
| GTCTGCGAAAGCAGAGAC ((((((....)))..))) | 51.4 | -9.97 |
| GCGCACCGAAAGGTACGC (((.(((....))).))) | 64.3 | -42.3 |
| GATCAATCACTTGATC ((((((....)))))) | 43.2 | -29.9 |
| GCTAAACGAAAGTTAAGC (((.(((....))).))) | 44.3 | -29.1 |
| GTTATGCGAAAGCAGAAC (((.(((....))).))) | 55.9 | -31.5 |
| GTGACTCGAAAGAGGCAC (((.(((....))).))) | 67.9 | -34.4 |
| GCGTCCGGAAACGGGTGC ((..(((....)))..)) | 51.2 | -30.8 |
| AGAATGAAAATTCT (((((....))))) | 25.9 | -10.8 |
| GTAATCGAAAGATGCTAC ((((((....)))..))) | 30.2 | -17.3 |
| GAAGTCGGAAACGACCTC ((.((((....)))).)) | 37.2 | -13.6 |
| GCCAAGCGAAAGCTGAGC ((..(((....)))..)) | 47.7 | -15.3 |
| GCGAATACTCGC ((((....)))) | 46.2 | -22.1 |
| GTGTGCGAAAGCAGACAC ((((((....)))..))) | 53.2 | -19.1 |
| GGTAAAGGAAACTTTATC (.(((((....))))).) | 30.5 | -18.7 |
| GATCTCCGAGGAGATC ((((((....)))))) | 60.4 | -37.8 |
| GGGGAAGCGAAAGCTCCC (((..(((....)))))) | 59.8 | -17.8 |
| GCGTTCGAAAGAATACGC ((((((....)))..))) | 47.5 | -27.3 |
| GGTAATGGAAACATTATC (.(((((....))))).) | 35.7 | -26.8 |
| GGGCATCGAAAGATTCCC (((.(((....))).))) | 47.5 | -27.7 |

| Sequence | Tm [1] [°C] | folding enthalpy [2] [kcal/mol] |
| --- | --- | --- |
| GACGTCGCGAAAGCGGTC (((..(((....)))))) | 39.3 | -11.5 |
| GCATCCTCGAAAGAGTGC (((..(((....)))))) | 33.1 | -19.1 |
| GTCTTCGGAAACGAAAAC ((.((((....)))).)) | 29.2 | -15.4 |
| GAGATGGGAAACCGTCTC ((((.((....)).)))) | 49.6 | -38.2 |
| GTGCGAGGAAACTTGCAC ((((.((....)).)))) | 53.7 | -54 |
| GGGATCGCGAAAGCGCCC (((..(((....)))))) | 40.6 | -13.8 |
| GGGCACGAAAGTGTCCC ((((((....))).))) | 65.1 | -16.5 |
| GGTCATGGAAACATGATC (.(((((....))))).) | 47 | -31.5 |
| ACGTAGAAATACGT (((((....))))) | 37.9 | -19.9 |
| GCGGGCACGAAAGTGCGC (((..(((....)))))) | 52.5 | -10.2 |
| GGATGTGGAAACACACCC ((.((((....)))).)) | 44.3 | -27 |
| GCCCTCGAAAGAGGTGGC ((((((....)))..))) | 48.4 | -17.7 |
| GCTTTGCGAAAGCGACGC ((.(.((....)).).)) | 47.6 | -15.2 |
| GCGCCGCGAAAGCAGTGC ((.(.((....)).).)) | 53.5 | -19.4 |
| GGTATTGGAAACAATGCC ((.((((....)))).)) | 47.7 | -37.1 |
| GGGAATGGAAACATTCTC (.(((((....))))).) | 44.9 | -24.2 |
| GTCCACCGAAAGGTTGAC (((.(((....))).))) | 49.3 | -29.6 |
| GACCAACGAAAGTTTGTC (((.(((....))).))) | 41.7 | -26.9 |
| GTTGATGGAAACATCAGC (.(((((....))))).) | 46.5 | -25 |
| GATCCGGGCACGGATC ((((((....)))))) | 67.8 | -31.1 |
| GGATCCGGAAACGGATTC (.(((((....))))).) | 52 | -15.7 |
| GTCGAATCGAAAGATGAC (((..(((....)))))) | 32.6 | -19.9 |
| GATTGACGAAAGTCCATC (((.(((....))).))) | 39.3 | -23 |

— the array DNA melting data of Ke et al. (doi:10.1101/2024.01.08.574731)
